Among the data in ChEMBL document CHEMBL1128226, “Phosphinyl acid-based bisubstrate analog inhibitors of Ras farnesyl protein transferase” (J Med Chem, 1995) are IC50 and I50 values, retold here.

The target in assay [1] is T1, Protein farnesyltransferase (Homo sapiens, UniProt P49354+P49356). The assay is described as follows: Inhibition of Ras Farnesyltransferase enzyme from pig brain. Further details: species or system Sus scrofa. The settings on record: target entry is the homologue from another species; read-out: I50. In short, it runs like this: (§1)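 Pig brain FPT purified about 2000-fold over crude cytosol. Reaction contains 1 μM [3H]FPP, 7 μM recombinant p21 H-Ras (E. coli, partially purified), 25 mM MgCl2, 10 mM DTT and 100 mM HEPES 7.4, with inhibitor usually 360 to 0.02 μM. Run 1 h at 37 °C, then SDS/TCA precipitation, filtration and scintillation counting. Triplicate points; IC50 from % control vs log concentration; each compound tested at least twice.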

The target of assay [2] is Geranylgeranyl transferase type I (Homo sapiens, UniProt P49354+P53609). Briefly: Inhibition of Geranylgeranyl transferase type I from porcine brain tissue. The arrangement: species or system Sus scrofa. Conditions: target entry is the homologue from another species; read-out: I50. In short, it runs like this:
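Porcine brain GGT-I, partially purified; substrates 12 μM bacterially expressed p21 rasCVLL and 0.5 μM [3H]GGPP (19.3 Ci/mmol), with 10 mM DTT, 5 mM MgCl2, 5 μM ZnCl2, 100 mM HEPES pH 7.4. Incubated 1 h at 37 °C. Protein precipitated with SDS/TCA, filtered, radioactivity counted. Triplicates, SEM reported; IC50 determined.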

Assay [3] concerns the target T1, Protein farnesyltransferase. Briefly: Inhibition of Ras Farnesyltransferase from pig brain. The arrangement: species or system Sus scrofa. The settings on record: target entry is the homologue from another species; read-out: I50. A digest of the protocol: as §1
In assay [4] the test system is Geranylgeranyl transferase type I (Sus scrofa). The assay is described as follows: Inhibition of Geranylgeranyl transferase type I from porcine brain tissue; 'a' indicates prodrug.
Assay [5] concerns the target T1, Protein farnesyltransferase. The assay is described as follows: Inhibition of Ras Farnesyltransferase obtained from pig brain; 'a' indicates prodrug. The settings on record: target entry is the homologue from another species. Further details: species or system Sus scrofa. A digest of the protocol:
as §1

SMILES strings stand for the structures.

Turning to `CSCC[C@H](NC(=O)[C@@H](NC(=O)[C@@H](NC(=O)COP(=O)(O)C/C=C(\C)CC/C=C(\C)CCC=C(C)C)C(C)C)C(C)C)C(=O)O`, the IC50 came out at 0.0062 µM in assay [1] and 10 µM in assay [2].

As to `CSCC[C@H](NC(=O)[C@@H](NC(=O)[C@@H](NC(=O)CCP(=O)(O)C/C=C(\C)CC/C=C(\C)CCC=C(C)C)C(C)C)C(C)C)C(=O)O`, the IC50 was 21 µM in assay [2] and 0.006 µM in assay [3].

Regarding `COC(=O)[C@H](CCSC)NC(=O)[C@@H](NC(=O)[C@@H](NC(=O)CCP(=O)(O)C/C=C(\C)CC/C=C(\C)CCC=C(C)C)C(C)C)C(C)C`, the I50 entry in assay [4] was “Prepared and evaluated as prodrugs”; in assay [5] it was “Prepared and evaluated as prodrugs”.

For `COC(=O)[C@H](CCSC)NC(=O)[C@@H](NC(=O)[C@@H](NC(=O)COP(=O)(O)C/C=C(\C)CC/C=C(\C)CCC=C(C)C)C(C)C)C(C)C`, the I50 entry in assay [4] is “Prepared and evaluated as prodrugs”; in assay [5] it was “Prepared and evaluated as prodrugs”.

`CC(C)=CCC/C(C)=C/CC/C(C)=C/CP(=O)(O)OCC(=O)N[C@H](C(=O)N[C@@H](CC(C)C)C(=O)N[C@@H](CO)C(=O)O)C(C)C`: the IC50 turned out to be 0.06 µM in assay [1] and 59 µM in assay [2].
